# Test results as given in ChEMBL document CHEMBL2203283, “Novel coumarin derivatives bearing N-benzyl pyridinium moiety: potent and dual binding site acetylcholinesterase inhibitors” (Bioorg Med Chem, 2012).
# Assays:
# [1] = Antioxidant activity of compound assessed as ferric reducing antioxidant power; assay type: functional
# Procedure, shortened: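 Modified FRAP assay. Reagent mixed from 300 mM acetate buffer pH 3.6, 10 mM TPTZ in 40 mM HCl, and 20 mM ferric chloride hexahydrate solution. Ascorbic acid and BHT served as references.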
# [2] = Selectivity ratio of IC50 for equine serum BuChE to IC50 for electric eel AChE
# Procedure, shortened: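 Ellman assay with electric eel AChE and equine serum BuChE, run by the same method. Compounds are diluted in 0.1 M phosphate buffer, pH 8.0, and preincubated 15 min at 25 °C. Substrate is acetylthiocholine iodide with DTNB, read as absorbance rate at 412 nm over 6 min. Five concentrations are tested in triplicate, with IC50 taken graphically. Ratio = IC50(BuChE)/IC50(AChE).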
# [3] = system: Radical scavenging activity; assay: Antioxidant activity of compound assessed as DPPH radical scavenging activity; assay type: functional
# Procedure, shortened: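 DPPH radical scavenging: compounds at five concentrations across a 0–25 range in methanol, mixed with 0.3 mM DPPH ethanol solution and left 30 min in the dark at room temperature. Absorbance read at 518 nm, with a compound-plus-methanol reading blank and a DPPH-plus-methanol negative control. % inhibition = [(A_B−A_A)/A_B]×100; IC50 calculated; ascorbic acid as reference.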
# [4] = target: Cholinesterase (Equus caballus, UniProt P81908); assay: Inhibition of equine serum BuChE using acetylthiocholine iodide as substrate by Ellman's method
# Chain of Cholinesterase (P81908 whole entry): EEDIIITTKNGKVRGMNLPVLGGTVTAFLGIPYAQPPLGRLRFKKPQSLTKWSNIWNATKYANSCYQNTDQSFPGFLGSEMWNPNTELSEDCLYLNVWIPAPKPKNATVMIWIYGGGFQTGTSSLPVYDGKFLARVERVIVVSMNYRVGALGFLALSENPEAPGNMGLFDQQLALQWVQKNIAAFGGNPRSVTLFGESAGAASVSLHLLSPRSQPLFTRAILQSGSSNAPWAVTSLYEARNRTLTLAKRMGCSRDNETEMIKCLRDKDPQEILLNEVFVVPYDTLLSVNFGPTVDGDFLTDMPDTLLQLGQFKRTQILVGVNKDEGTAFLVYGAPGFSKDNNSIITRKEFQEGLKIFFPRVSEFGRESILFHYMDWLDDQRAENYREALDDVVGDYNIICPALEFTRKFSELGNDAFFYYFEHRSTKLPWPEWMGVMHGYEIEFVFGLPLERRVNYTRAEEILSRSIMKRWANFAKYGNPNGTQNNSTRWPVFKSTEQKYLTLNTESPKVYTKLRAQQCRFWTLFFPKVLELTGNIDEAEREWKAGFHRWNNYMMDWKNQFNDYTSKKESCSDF
# [5] = target: Acetylcholinesterase (Electrophorus electricus, UniProt O42275); assay: Inhibition of electric eel AChE using acetylthiocholine iodide as substrate by Ellman's method
# Chain of Acetylcholinesterase (O42275 whole entry): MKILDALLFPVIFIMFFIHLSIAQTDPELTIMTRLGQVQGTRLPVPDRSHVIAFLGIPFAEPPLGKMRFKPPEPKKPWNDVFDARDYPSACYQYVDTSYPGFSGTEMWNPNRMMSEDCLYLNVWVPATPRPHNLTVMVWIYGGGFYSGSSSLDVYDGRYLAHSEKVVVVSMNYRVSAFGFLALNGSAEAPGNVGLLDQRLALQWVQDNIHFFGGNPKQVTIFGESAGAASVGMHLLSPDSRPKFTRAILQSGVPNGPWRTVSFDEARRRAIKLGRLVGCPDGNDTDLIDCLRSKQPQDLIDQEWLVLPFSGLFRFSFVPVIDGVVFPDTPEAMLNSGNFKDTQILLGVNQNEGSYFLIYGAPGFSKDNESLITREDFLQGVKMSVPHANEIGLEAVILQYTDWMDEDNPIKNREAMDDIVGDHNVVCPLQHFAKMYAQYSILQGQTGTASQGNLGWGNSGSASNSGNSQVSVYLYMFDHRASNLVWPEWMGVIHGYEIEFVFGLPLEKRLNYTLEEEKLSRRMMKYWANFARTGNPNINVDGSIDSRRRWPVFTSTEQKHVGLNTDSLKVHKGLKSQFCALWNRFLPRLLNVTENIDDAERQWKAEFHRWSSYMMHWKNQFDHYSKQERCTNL
SMILES,Activity [1],Ratio IC50 [2],IC50 [3],IC50 [4],IC50 [5]
COc1cccc2cc(C(=O)/C=C/c3cc[n+](Cc4ccccc4C)cc3)c(=O)oc12.[Cl-],< 150,2140,> 25 µg/mL,342 nM,0.16 nM
COc1cccc2cc(C(=O)/C=C/c3cc[n+](Cc4c(F)cccc4[N+](=O)[O-])cc3)c(=O)oc12.[Cl-],< 150,2.1,> 25 µg/mL,685 nM,330 nM
COc1cccc2cc(C(=O)/C=C/c3cc[n+](Cc4cccc(Cl)c4Cl)cc3)c(=O)oc12.[Cl-],< 150,57,> 25 µg/mL,6800 nM,120 nM
COc1cccc2cc(C(=O)/C=C/c3cc[n+](Cc4ccccc4F)cc3)c(=O)oc12.[Br-],< 150,12.6,> 25 µg/mL,329 nM,26 nM
COc1cccc2cc(C(=O)/C=C/c3cc[n+](Cc4ccccc4Cl)cc3)c(=O)oc12.[Cl-],< 150,272,> 25 µg/mL,125 nM,0.46 nM
O=C(/C=C/c1cc[n+](Cc2ccc(F)cc2)cc1)c1cc2cc(Br)ccc2oc1=O.[Cl-],< 150,1070,> 25 µg/mL,494 nM,0.46 nM
COc1ccc(C[n+]2ccc(/C=C/C(=O)c3cc4cccc(OC)c4oc3=O)cc2)cc1.[Cl-],< 150,0.7,> 25 µg/mL,971 nM,1470 nM
O=C(/C=C/c1cc[n+](Cc2ccccc2F)cc1)c1cc2ccccc2oc1=O.[Cl-],< 150,1.57,> 25 µg/mL,848 nM,540 nM
COc1cccc2cc(C(=O)/C=C/c3cc[n+](Cc4cccc(C)c4)cc3)c(=O)oc12.[Cl-],< 150,14,> 25 µg/mL,11200 nM,800 nM
COc1cccc2cc(C(=O)/C=C/c3cc[n+](Cc4ccc(C)cc4)cc3)c(=O)oc12.[Cl-],< 150,7.4,> 25 µg/mL,27000 nM,3650 nM
COc1cccc2cc(C(=O)/C=C/c3cc[n+](Cc4ccc(Cl)c(Cl)c4)cc3)c(=O)oc12.[Cl-],< 150,13.6,> 25 µg/mL,5790 nM,440 nM
COc1cccc2cc(C(=O)/C=C/c3cc[n+](Cc4cccc(C#N)c4)cc3)c(=O)oc12.[Br-],< 150,13.1,> 25 µg/mL,1000 nM,76 nM
O=C(/C=C/c1cc[n+](Cc2ccc(F)cc2)cc1)c1cc2ccccc2oc1=O.[Cl-],< 150,1.2,> 25 µg/mL,910 nM,760 nM
COc1cccc2cc(C(=O)/C=C/c3cc[n+](Cc4cccc(Cl)c4)cc3)c(=O)oc12.[Cl-],< 150,6.5,> 25 µg/mL,560 nM,86 nM
O=C1O[C@H]([C@@H](O)CO)C(O)=C1O [ASCORBIC ACID],1890,–,3.6 µg/mL,–,–
COc1cccc2cc(C(=O)/C=C/c3cc[n+](Cc4cccc(F)c4)cc3)c(=O)oc12.[Cl-],< 150,4470,> 25 µg/mL,2100 nM,0.47 nM
O=C(/C=C/c1cc[n+](Cc2ccccc2F)cc1)c1cc2cc(Br)ccc2oc1=O.[Cl-],< 150,4440,> 25 µg/mL,489 nM,0.11 nM
COc1cccc2cc(C(=O)/C=C/c3cc[n+](Cc4ccc(F)cc4)cc3)c(=O)oc12.[Cl-],< 150,1.97,> 25 µg/mL,931 nM,472 nM
COc1cccc2cc(C(=O)/C=C/c3cc[n+](Cc4ccc(CCl)cc4)cc3)c(=O)oc12.[Cl-],< 150,9.4,> 25 µg/mL,15100 nM,1600 nM
COc1cccc2cc(C(=O)/C=C/c3cc[n+](Cc4ccccc4)cc3)c(=O)oc12.[Cl-],< 150,–,> 25 µg/mL,–,–
